Assay results: paper PMC5362268 (Cell, 2017)
Residues, ends and D or L forms follow the SMILES beside them. *: point of attachment. Cbz = O=C(OCc1ccccc1)*

How the values were obtained:
DLD-1 cells = assay: Pan-RAS siRNA knockdown and viability; type: cell-based, human; conditions: si-panRAS vs non-targeting siRNA, 24 h, CellTiter-Glo
Procedure, shortened: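 DLD-1 cells reverse-transfected in 6-well plates with siRNA pools against HRAS, KRAS and NRAS, or a non-targeting pool. Cells then re-suspended in serum-free RPMI and seeded at 10,000 cells/well in 384-well plates overnight. Dilution series added from 10× stocks in serum-free Opti-mem; 24 h incubation; viability by CellTiter-Glo.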

[1] = test system: BRAF^V600E-CAAX-expressing MEF cells; assay: Viability assay in mouse embryo fibroblasts; type: cell-based; conditions: compared with Kras^lox/lox MEFs

| Compound | effect of combined HRAS, NRAS and KRAS knockdown on compound lethality (DLD-1 cells) | sensitivity of BRAF^V600E-CAAX-expressing cells [1] |
| --- | --- | --- |
| CC(C)C[C@@H](C=O)NC(=O)[C@H](CC(C)C)NC(=O)[C@H](CC(C)C)NC(=O)OCc1ccccc1 [MG132, reference compound] (Cbz-Leu-Leu-Leu-aldehyde) | did not sensitize |  |
| CCCS(=O)(=O)Nc1ccc(F)c(C(=O)c2c[nH]c3ncc(-c4ccc(Cl)cc4)cc23)c1F [vemurafenib, reference compound] |  | more sensitive |
